Legend:
[1] = target: Munc13-1 W22K mutant C1 domain; assay: In vitro [^3H]PDBu binding assay, GST-tagged C1 domain; set-up: species or system rat
[2] = target: Munc13-1 W22K mutant C1 domain (Rattus norvegicus, UniProt Q62768, W588K); assay: as above; conditions: 100 μg/mL lipid, 0.1 mM Ca2+
[3] = target: Munc13-1 W22A mutant C1 domain (Rattus norvegicus, UniProt Q62768, W588A); assay: as above; conditions: 100 μg/mL lipid, 0.1 mM Ca2+
[4] = target: Munc13-1 W22A mutant C1 domain; assay: as above; set-up: species or system rat
[5] = target: full-length Munc13-1 mutated at W588D (Rattus norvegicus, UniProt Q62768, W588D); format: binding; conditions: preparation from cells expressing the mutant
[6] = target: full-length Munc13-1 wild-type protein (Rattus norvegicus, UniProt Q62768); format: binding; conditions: 100 μg/mL lipid (100% PS), 0.1 mM Ca2+
In short: (§1)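 Rat full-length Munc13-1 (WT or W588 mutant) was expressed as an N-terminal Halo fusion in transfected HEK-293 cells and harvested after one day. It was purified on Halo-link resin, released with TEV protease and stored in 30% glycerol at –80 °C. [3H]PDBu saturation binding used 100 μg/mL lipid (100% PS) and 0.1 mM Ca2+. Kd came from saturation/Scatchard analysis; triplicate points, 3–6 experiments, mean ± SEM.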

[7] = target: full-length Munc13-1 protein incorporating the W22K mutation (W588 K) (Rattus norvegicus, UniProt Q62768, W588K); conditions: in vitro binding conditions as for full-length WT
In short: as §1

Munc13-1 WT C1 domain = Munc13-1 WT C1 domain (Rattus norvegicus, UniProt Q62768); assay: In vitro [^3H]PDBu binding assay, GST-tagged C1 domain; conditions: for Kd: 100 μg/mL lipid
[8] = target: full-length GFP-Munc13-1 W588A (Rattus norvegicus, UniProt Q62768, W588A); assay: PMA-induced membrane translocation, confocal microscopy of Neuro-2a cells; format: cell-based; conditions: 1000 nM PMA, 0-8 min, vs wild-type
In short: (§2)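 EGFP-tagged full-length rat Munc13-1 mutants were made by site-directed mutagenesis. Neuro-2a cells (passage 2–15; RPMI-1640, 10% FBS, 2 mM L-glutamine; 37 °C) were transfected with Lipofectamine 3000. After 24 h, cells went into phenol-red-free DMEM with 1% FBS. PMA (1000 nM) was added at time 0, with confocal imaging every 20 s (ex 488 nm, em 500–530 nm). Membrane/cytoplasm intensity ratio used three ~5 μm2 regions at 0, 2, 4 and 8 min; 3 cells × 3 experiments, mean ± SEM.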

[9] = target: GFP-tagged full-length Munc13-1 (Rattus norvegicus, UniProt Q62768); assay: Translocation after PMA treatment, confocal microscopy of LNCaP cells; format: cell-based
In short: (§3)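 LNCaP cells (passage 2–15; RPMI-1640, 10% FBS, 2 mM L-glutamine) were grown to 75% confluency and transfected with Lipofectamine plus Plus reagent 24 h after plating. They expressed GFP-tagged rat Munc13-1 C1 domain or GFP-tagged full-length protein. After a further 24 h, cells were moved to phenol-red-free DMEM with 1% FBS. PMA (100 or 1000 nM) was added and localization was followed by live confocal imaging (GFP ex 488 nm); 3 independent experiments.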

[10] = target: GFP tagged Munc13-1 C1 domain (Rattus norvegicus, UniProt Q62768); assay: as above; format: cell-based
In short: as §3

[11] = target: full-length GFP-Munc13-1 W588Y (Rattus norvegicus, UniProt Q62768, W588Y); assay: PMA-induced membrane translocation, confocal microscopy of Neuro-2a cells; format: cell-based; conditions: 1000 nM PMA, 0-8 min, vs wild-type
In short: as §2

[12] = target: full-length GFP-Munc13-1 W588K (Rattus norvegicus, UniProt Q62768, W588K); assay: PMA-induced membrane translocation, confocal microscopy of Neuro-2a cells; format: cell-based; conditions: 1000 nM PMA, 0-8 min, vs wild-type
[13] = target: full-length GFP-Munc13-1 W588F (Rattus norvegicus, UniProt Q62768, W588F); assay: as above; format: cell-based; conditions: 1000 nM PMA, 0-8 min, vs wild-type
[14] = target: full-length GFP-Munc13-1 W599D (Rattus norvegicus, UniProt Q62768, W588D); assay: PMA-induced membrane translocation, confocal microscopy of Neuro-2a cells; format: cell-based; conditions: 1000 nM PMA, 0-8 min, vs wild-type
In short: as §2

W22G of PKCθ C1B = conditions: 100% PS; cited from earlier work
PKCδ C1B W22R = conditions: PS concentration 10%; cited from earlier work
W22G of PKCδ C1B = conditions: 100% PS; cited from earlier work

## CCCC(=O)O[C@@H]1[C@@H](C)[C@@]2(O)[C@@H](C=C(CO)C[C@]3(O)C(=O)C(C)=C[C@@H]23)[C@@H]2C(C)(C)[C@]12OC(=O)CCC [[^3H]PDBu, [20-^3H]Phorbol 12,13-dibutyrate]
[1]; Lipid 20:80 PS:PC
  Kd(mutant)/Kd(WT): 13
[1]; Lipid 100:0 PS:PC
  Kd(mutant)/Kd(WT): 1.6
[2]; Lipid 20:80 PS:PC
  Kd: 420 ± 120 nM
[2]; Lipid 100:0 PS:PC
  Kd: 160 ± 20 nM
[3]; Lipid 20:80 PS:PC
  Kd: > 1000 nM
[3]; Lipid 100:0 PS:PC
  Kd: 460 ± 260 nM
[4]; Lipid 20:80 PS:PC
  Kd(mutant)/Kd(WT): >31
[4]; Lipid 100:0 PS:PC
  Kd(mutant)/Kd(WT): 4.7
[5]
  [^3H]PDBu binding: did not see any binding
[6]
  Kd: 3.7 ± 0.32 nM
[7]
  Kd: 3.3 ± 1.2 nM
Munc13-1 WT C1 domain; 5 nM [^3H]PDBu, 100 μg/mL phospholipid, 0.1 mM Ca2+
  amount of [^3H]PDBu bound at 100% PS relative to that at 20% PS: less than 15%
Munc13-1 WT C1 domain; 100% PS
  fold weaker binding affinity than that of the C1b domain of PKCδ: 100 fold
Munc13-1 WT C1 domain; Lipid 20:80 PS:PC, 0.1 mM Ca2+
  Kd: 32.5 ± 2.6 nM
Munc13-1 WT C1 domain; Lipid 100:0 PS:PC, 0.1 mM Ca2+
  Kd: 98 ± 36 nM

## CCCCCCCCCCCCCC(=O)O[C@@H]1[C@@H](C)[C@@]2(O)[C@@H](C=C(CO)C[C@]3(O)C(=O)C(C)=C[C@@H]23)[C@@H]2C(C)(C)[C@]12OC(C)=O [PMA, phorbol 12-myristate 13-acetate]
[8]
  translocation in response to PMA: significantly decreased translocation
[9]
  translocation of full-length Munc13-1: translocated to the plasma membrane
[10]; 100 nM PMA
  translocation of GFP-C1 domain: Translocation was not observed
[10]; 1000 nM PMA
  translocation of GFP-C1 domain: translocated within 10 min from the nucleus to internal membranes but not to the plasma membrane
[11]
  translocation in response to PMA: delayed
[12]
  translocation in response to PMA: did not significantly influence the translocation
[13]
  translocation in response to PMA: did not significantly influence the translocation
[14]
  translocation in response to PMA: totally abolished

## CCCCCCCCCCCCCC(=O)O[C@@H]1[C@@H](C)[C@@]2(O)[C@@H](C=C(CO)C[C@]3(O)C(=O)C(C)=C[C@@H]23)[C@@H]2C(C)(C)[C@]12OC(C)=O [phorbol ester]
W22G of PKCθ C1B
  fold reduction in phorbol ester affinity as compared to WT: 8 fold
[1]; Lipid 20:80 PS:PC
  Kd(mutant)/Kd(WT): 13
[1]; Lipid 100:0 PS:PC
  Kd(mutant)/Kd(WT): 1.6
PKCδ C1B W22R
  fold reduced phorbol ester affinity as compared to the WT: 9 fold
[4]; Lipid 100:0 PS:PC
  Kd(mutant)/Kd(WT): ~ 5
[6]
  Kd: 3.7 nM
W22G of PKCδ C1B
  fold reduction in phorbol ester affinity as compared to WT: 31 fold
Munc13-1 WT C1 domain; Lipid 100:0 PS:PC, 0.1 mM Ca2+
  Kd: 98 nM
